The target in data set [1] is T1, Toll-like receptor 4 (Homo sapiens, UniProt O00206). Put plainly: Antagonist activity at human TLR4 expressed in LPS-stimulated HEK293 cells co-expressing MD-2 and CD14 after 2 hrs by SEAP assay.
Data set [2] relates to PBMC. Put plainly: Inhibition of TNFalpha secretion in human PBMC preincubated at 100 uM for 2 hrs before LPS challenge measured after 48 hrs by ELISA. Type of data set: functional. The method in brief: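 PBMCs were isolated from healthy volunteer blood and pre-incubated with compound for 2 h. They were then challenged with LPS for 48 h, with TAK-242 as positive control. Supernatant TNF-α was measured by ELISA, and significance was tested by unpaired t tests.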
Background: ELISA stands for enzyme-linked immunosorbent assay.

Data set [3] concerns the target T1, Toll-like receptor 4. Put plainly: Antagonist activity at human TLR4 expressed in LPS-stimulated HEK293 cells co-expressing MDM2 and CD14 after 2 hrs by SEAP assay. Type of data set: cell-based. As to conditions: in the assay text read “MD-2” for “MDM2”. The gist of the method: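 HEK-Blue hTLR4 cells (HEK293 co-transfected with human TLR4, MD-2, CD14 and an inducible SEAP reporter) were cultured per provider instructions. They were pre-incubated with compound at various concentrations for 2 h at 37 C, then challenged with LPS for 20 h. Supernatant SEAP was read colorimetrically, and IC50 was calculated from the decrease in absorbance.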

In data set [4] the target is T1, Toll-like receptor 4. Put plainly: Binding affinity to human recombinant TLR4 up to 320 uM by SPR method. The method in brief:
(§1)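 Recombinant human TLR4 was amine-coupled to a CM5 chip at about 8000 RU. Titration was run at 25 °C in PBS pH 7.4 with 2% DMSO, at 0, 5, 10, 20, 40, 80 (repeated at the end), 160 and 320 µM. Each injection lasted 1 min and dissociation was followed for 30 s. The response at the end of association was plotted against concentration.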

In data set [5] the target is T1, Toll-like receptor 4. Put plainly: Binding affinity to human recombinant TLR4 at >320 uM by SPR method. The method in brief:
as §1

Data set [6] has as its target T1, Toll-like receptor 4. Put plainly: Binding affinity to human recombinant TLR4 at 20 uM by SPR method. The method in brief: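 Recombinant human TLR4 was amine-coupled to a CM5 chip at about 8000 RU, with a reference flow cell. Runs were at 25 °C in PBS pH 7.4 plus 2% DMSO running buffer. Compounds were injected at 20 and 200 µM for 1 min, and dissociation was monitored for 30 s. Responses were compared against buffer injection, with no regeneration.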
A general note: SPR reads the build-up and loss of mass on a sensor chip optically.

For data set [7], the system named is HEK293. Put plainly: Cytotoxicity against HEK293 cells after 24 hrs by flow cytometry. The format is cell-based. Particulars: human, hek293, 24 h. The method in brief: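 HEK293 cells were cultured for 24 h with compound at 100 or 200 µM, with DMSO as control. Cells were then harvested and stained with propidium iodide to count dead cells. Solubility in RPMI 1640 was first checked by light microscopy for precipitation.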
On the technique in general: A flow cytometer gives signals particle by particle.

The source made the active and inactive calls. The calls are words filed in the database; no cut-off is given here.

For orientation: IC50 means the concentration needed to halve the response being measured. Read a low IC50 as greater potency in that assay. Usually inhibition stands for the share of the control response that was lost under treatment. A higher inhibition goes with a response far below the control.

T1 sequence (O00206 whole entry): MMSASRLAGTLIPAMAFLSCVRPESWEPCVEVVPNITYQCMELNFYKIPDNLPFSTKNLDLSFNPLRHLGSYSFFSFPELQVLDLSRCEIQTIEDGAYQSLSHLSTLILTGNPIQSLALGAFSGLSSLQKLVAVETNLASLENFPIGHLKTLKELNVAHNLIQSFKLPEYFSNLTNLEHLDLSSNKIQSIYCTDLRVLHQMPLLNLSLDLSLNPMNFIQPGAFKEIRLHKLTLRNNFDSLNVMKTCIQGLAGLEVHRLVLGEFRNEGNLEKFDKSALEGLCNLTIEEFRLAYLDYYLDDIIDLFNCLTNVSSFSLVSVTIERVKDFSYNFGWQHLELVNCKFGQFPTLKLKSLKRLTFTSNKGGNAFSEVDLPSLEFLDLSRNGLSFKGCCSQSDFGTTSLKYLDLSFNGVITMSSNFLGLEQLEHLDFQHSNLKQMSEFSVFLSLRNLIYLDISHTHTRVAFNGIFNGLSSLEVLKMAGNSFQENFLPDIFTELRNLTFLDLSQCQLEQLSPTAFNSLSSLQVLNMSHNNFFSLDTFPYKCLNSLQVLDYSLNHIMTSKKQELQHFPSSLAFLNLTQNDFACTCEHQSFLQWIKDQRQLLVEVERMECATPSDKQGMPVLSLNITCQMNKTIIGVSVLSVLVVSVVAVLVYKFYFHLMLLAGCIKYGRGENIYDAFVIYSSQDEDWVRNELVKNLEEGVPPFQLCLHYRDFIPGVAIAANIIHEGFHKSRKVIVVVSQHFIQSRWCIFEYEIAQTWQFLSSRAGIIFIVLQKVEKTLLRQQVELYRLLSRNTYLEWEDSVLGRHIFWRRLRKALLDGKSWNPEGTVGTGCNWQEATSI

For `O=C(CSCC(=O)Nc1ccccc1)NNC(=O)Nc1ccc(Cl)cc1`, in data set [1], the IC50 result is “ND(Insoluble)”.

Consider `O=C(CSc1nnc(-c2ccc3c(c2)OCCO3)c(O)n1)Nc1ccc(F)cc1`, for which, in data set [1], the IC50 result is “ND(Insoluble)”. Consider `CCN1CCN(CCNC(=O)[C@H](C)C2CCN(C(=O)c3cc4cc(Cl)ccc4[nH]3)CC2)CC1`, for which the IC50 result in data set [1] is “ND(Insoluble)”.

For the compound `CN(Cc1nc2ccccc2s1)C[C@@H](O)COc1ccc(F)cc1`, the IC50 result in data set [1] is “Not Active”. Regarding `O=C(NCCNC(=O)c1cc2ccccc2[nH]1)C(=O)NCc1ccc2c(c1)OCO2`, the IC50 entry in data set [1] was “Not Active”. As to `COc1cccc(NC(=O)/C=C(\C)NNC(=O)c2ccc(-c3ccccc3)cc2)c1`, the IC50 result in data set [1] is listed as “ND(Insoluble)”.

Turning to `Cc1ncc(CN(C)C[C@@H](O)COc2ccc(F)cc2)s1`, the IC50 result in data set [1] is “ND(Insoluble)”. The same measure, in the same setting: to `Cc1nn(Cc2ccccc2Cl)c(C)c1CN(C)C(=O)/C=C/c1ccc2c(c1)OCO2` belongs “Not Active”; to `O=C(NCCNc1ccc(Nc2ccccn2)nn1)Nc1ccccc1F`, “Not Active”; to `CC(C)(C)[C@H]1CCc2c(sc3nc(CCC(=O)NCc4ccc5c(c4)OCO5)[nH]c(=O)c23)C1`, “ND(Insoluble)”. Regarding `COC(=O)c1ccc(/C=N/NC(=O)c2cc(-c3cccc([N+](=O)[O-])c3)[nH]n2)cc1`, the IC50 result in data set [1] is given as “ND(Insoluble)”. Still for that read-out and setting: to `CN(CC(=O)Nc1ccc(Cl)c(Cl)c1)Cc1nc2scc(-c3ccc(F)cc3)c2c(=O)[nH]1` belongs “ND(Insoluble)”; to `N=C(NC1=N[C@@H](CC(=O)Nc2ccc(Cl)cc2)C(O)=N1)Nc1ccccc1`, “Not Active”. Still for that read-out and setting: to `CC(C)(C)[C@@H]1CCc2c(sc3nc(CCC(=O)N4CCN(c5ccccn5)CC4)[nH]c(=O)c23)C1` belongs “ND(Insoluble)”; to `Cc1cccc(NC(=O)CNC(=O)CCc2nc(O)c3c4c(sc3n2)CCCC4)c1C`, “ND(Insoluble)”; to `O=c1[nH]c(CN2CCC[C@@H]2c2ccc3c(c2)OCCCO3)nc2scc(-c3ccccc3)c12`, “ND(Insoluble)”. In the case of `Cc1ccc(C(=O)Nc2c(N)nc(SCC(=O)NCc3ccc4c(c3)OCO4)[nH]c2=O)cc1`, the IC50 result in data set [1] is given as “ND(Insoluble)”. Take `CC(C)c1ccc(NC(=O)CCc2csc(NC(=O)c3ccc[nH]c3=O)n2)cc1`: the IC50 result in data set [1] was “ND(Insoluble)”. Still for that read-out and setting: to `N#Cc1ccc(OC[C@H](O)CNCc2nc3ccccc3s2)cc1` belongs “Not Active”. In data set [2], `COc1ccc(O)c(C(=O)c2cnc(/N=C(\N)Nc3ccc(F)cc3)nc2)c1` came in with an inhibition at 100 µM of 87.4%. The compound further displayed an IC50 in data set [3] of 16.6 µM. The outcome in data set [4] and in data set [6] was Active. Also, the outcome in data set [5] was inactive. Regarding `CCN(CC(=O)Nc1ccc2c(c1)OCCO2)Cc1nc2scc(-c3ccc(C)s3)c2c(=O)[nH]1`, the IC50 result in data set [1] was “ND(Insoluble)”. `Cc1cc([C@@H]2CCCN2C[C@H](O)COc2ccc(Cl)cc2)on1`: the Activity result in data set [7] is reported as “Toxic”.

On to `Nc1nc(CSc2nnc(Cc3ccccc3F)n2N)nc(Nc2ccc(Cl)cc2)n1`, for which, in data set [1], the IC50 result was “Not Active”. Same read-out and setting: to `O=C(CSCC(=O)Nc1ccccc1)NNC(=O)Nc1ccccc1` belongs “ND(Insoluble)”. Take `O=C(CN1CCC[C@H]1c1nc2ccccc2s1)c1c[nH]c(C(=O)N2CCCC2)c1`: the Activity result in data set [7] is listed as “Toxic”. In the case of `COc1ccc(OC[C@H](O)CN2CCc3ccccc3C2)cc1`, in data set [1], the IC50 entry is recorded as “ND(Insoluble)”. Same read-out and setting: to `COc1ccc(NC(=O)CN(C)C(=O)c2cc(-c3ccc(C)s3)[nH]n2)cc1` belongs “ND(Insoluble)”. On to `Cc1ccccc1Nc1nc(N)nc(CN2CCC[C@@H]2c2nc3ccccc3s2)n1`, for which the inhibition at 100 µM in data set [2] was determined as 80.8%. 64.1 µM corresponded to half-maximal inhibition in data set [3] (IC50).

As for `C[C@H](Sc1nc2scc(-c3cccs3)c2c(=O)[nH]1)C(=O)NC(=O)NC1CCCCC1`, the IC50 entry in data set [1] is reported as “ND(Insoluble)”. On the same count and under the same terms, to `Cc1nn(Cc2ccccc2Cl)c(C)c1CN(C)C(=O)/C=C/c1cccs1` belongs “Not Active”; to `C[C@@H](SCc1nc2scc(-c3ccccc3)c2c(=O)[nH]1)C(=O)Nc1ccc2c(c1)OCO2`, “Not Active”. Still for that read-out and setting: to `Cc1nn(-c2ccccc2)c(C)c1CN(C)C[C@@H](O)Cn1cccn1` belongs “Not Active”; to `COc1ccccc1CNC(=O)c1ccccc1NS(=O)(=O)c1ccc2[nH]c(=O)[nH]c2c1`, “ND(Insoluble)”; to `Cc1ccc(Cn2cc(C(=O)NNC(=O)Nc3ccc4c(c3)OCO4)ccc2=O)cc1`, “ND(Insoluble)”. With `N/C(=N\C(=O)c1ccc(-c2ccccc2)cc1)Nc1nc2ccccc2o1`, the IC50 entry in data set [1] is on record as “ND(Insoluble)”. Same read-out and setting: to `O=C(CCc1nc(O)c2c3c(sc2n1)CCCC3)NCC(=O)Nc1ccccc1Br` belongs “ND(Insoluble)”. `CN(CC(=O)Nc1ccc(N2CCOCC2)cc1)Cc1nc2scc(-c3ccccc3)c2c(=O)[nH]1`: the inhibition at 100 µM in data set [2] is 93.3%. In data set [3], the IC50 stood at 168 µM. As for `Cc1ccccc1NC(=O)NCCNc1ccc(Nc2ccccn2)nn1`, the Activity result in data set [7] is reported as “Toxic”. As to `Cc1nn(Cc2ccccc2Cl)c(C)c1CN(C)CCn1nc2ccccn2c1=O`, in data set [1], the IC50 result is reported as “Not Active”.

For the compound `O=C(CSc1nnc(-c2ccc3c(c2)OCCO3)c(O)n1)Nc1ccc(F)c(F)c1`, the IC50 entry in data set [1] is on record as “ND(Insoluble)”. In the case of `CN(CC(=O)Nc1cccc(F)c1)Cc1nc2scc(-c3ccc(F)cc3)c2c(=O)[nH]1`, the IC50 entry in data set [1] was “ND(Insoluble)”. Consider `O=C(CCc1nc2sc3c(c2c(=O)[nH]1)CCCC3)NCc1nc2ccccc2[nH]1`, for which the IC50 result in data set [1] is given as “ND(Insoluble)”. Same read-out and setting: to `C[C@H](SCc1nc2scc(-c3ccccc3)c2c(=O)[nH]1)C(=O)NCc1nc2ccccc2[nH]1` belongs “ND(Insoluble)”.

With `COc1ccc(OC[C@H](O)CN(C)C(=O)c2ccc(Cl)cc2)cc1`, the Activity entry in data set [7] is listed as “Toxic”. Regarding `COc1ccc(NC(=N)Nc2nc(C)c(Cc3ccccc3)c(O)n2)cc1`, the IC50 entry in data set [1] is “ND(Insoluble)”.
